Results from paper PMC5519669 (Forensic Toxicology, 2017).
“Also recorded” adds a separate entry of the source.

Key:
[1] = Rat plasma kinetics after intraperitoneal injection; assay type: in vivo; settings: for AUC(0-inf) / AUC(0-t) / Cmax / half-life: 3 mg/kg; for half-life: non-compartmental analysis; for Untransformed parent compound in plasma: 24 h post-dosing
[2] = Clearance in rat liver microsome incubation; assay type: in vitro ADME; settings: for half-life at 1 µM / microsomal CLint at 1 µM: male, Sprague-Dawley, rat, pooled rat liver microsomes, pH 7.4; for Parent compound after incubation: rat liver microsome incubations, after 3 h incubations; for ER (extraction ratio) / CLH (estimated hepatic clearance) / CLint (estimated intrinsic clearance): rat liver microsomes; for CLH (estimated hepatic clearance): from CLint and liver blood flow; for CLint (estimated intrinsic clearance): scaled to whole-liver dimensions
male rats = assay: Rectal body temperature; assay type: in vivo, rat; settings: 3 mg/kg i.p.; for Hypothermic effect compared to vehicle injection: 3 mg/kg; for Mean rectal body temperature versus vehicle: at 15 and 30 min and 1, 2, and 4 h post-injection
How it was run: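 Male Long–Evans rats (49 days old, jugular-catheterised, n = 4/group) were housed singly in metabolic cages and given test compound i.p. at 3 mg/mL in 7.8% polysorbate 80/92.2% saline at 1 mL/kg, with a vehicle group. Rectal temperature was taken by digital thermometer 15 min pre-dose and 15, 30 min, 1, 2, 4, 8, 24 h post-dose. Analysis used mixed two-factor ANOVA, then Dunnett's tests versus vehicle per time point.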

[3] = Clearance in human liver microsome incubation; assay type: in vitro ADME; settings: for Parent compound after incubation: human liver microsome incubations, after 3 h incubations; for ER (extraction ratio) / CLH (estimated hepatic clearance) / CLint (estimated intrinsic clearance): human liver microsomes; for CLH (estimated hepatic clearance): from CLint and liver blood flow; for CLint (estimated intrinsic clearance): scaled to whole-liver dimensions
[4] = male, Long-Evans, rat, plasma, ip
[5] = male, Long-Evans, rat, plasma, ip, Half-life, rat plasma, 3 mg/kg i.p.
[6] = male, human, pooled human liver microsomes, pH 7.4

SMILES	AUC(0-inf) [1, 4] [ng·h/mL]	AUC(0-t) [1, 4] [ng·h/mL]	Cmax [1, 4] [ng/mL]	half-life [1, 5] [min]	Untransformed parent compound in plasma ([1]; rat plasma, 3 mg/kg i.p.)	half-life at 1 µM [2] [min]	microsomal CLint at 1 µM [2] [µL/min/mg]	Parent compound after incubation [2]	ER (extraction ratio) [2]	CLH (estimated hepatic clearance) [2] [mL/min/kg body wt.]	CLint (estimated intrinsic clearance) [2] [mL/min/kg body wt.]	Hypothermic effect compared to vehicle injection (male rats)	Mean rectal body temperature versus vehicle (male rats)	Parent compound after incubation [3]	ER (extraction ratio) [3]	CLH (estimated hepatic clearance) [3] [mL/min/kg body wt.]	CLint (estimated intrinsic clearance) [3] [mL/min/kg body wt.]	half-life at 1 µM [3, 6] [min]	further results
CC(C)(NC(=O)c1cn(CCCCCF)c2ccccc12)c1ccccc1 [5F-CUMYL-PICA, 1-(5-fluoropentyl)-N-(2-phenylpropan-2-yl)-1H-indole-3-carboxamide]	843	582	65.2	720	detectible	1.19	580	still detectible	0.95	52.44	1048.24	produced hypothermic effects; also recorded: moderate hypothermic effects	significant hypothermic effects	still detectible	0.96	19.15	453.05	1.77	microsomal CLint at 1 µM [3, 6]: 390 µL/min/mg
CCCCCn1cc(C(=O)NC(C)(C)c2ccccc2)c2ccccc21 [CUMYL-PICA, 1-pentyl-N-(2-phenylpropan-2-yl)-1H-indole-3-carboxamide]	1210	1090	130	420	detectible	2.24	310	still detectible	0.91	50.22	556.88	produced hypothermic effects; also recorded: moderate hypothermic effects	significantly reduced	still detectible	0.87	17.43	135.46	5.92	CL/F (observed apparent clearance) ([1]; rat plasma, 3 mg/kg i.p.): 43.31 mL/min/kg body wt.; half-life ([1]; rat plasma, 3 mg/kg i.p.): 436 min
